Among the data in ChEMBL document CHEMBL1158761, “Globosumones A-C, cytotoxic orsellinic acid esters from the Sonoran desert endophytic fungus Chaetomium globosum” (J Nat Prod, 2005) are IC50 and Activity values, retold here.

In data set [1] the test system is NCI-H460. In words: Cytotoxicity against human NCI-H460 cells by MTT assay. It counts as functional, cell-based. A digest of the protocol: (§1)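 Cells were exposed to samples dissolved in DMSO for 72 h in RPMI-1640 medium with 10% fetal bovine serum. Inhibition of proliferation was read by the tetrazolium-based colorimetric MTT viability assay. The panel comprised NCI-H460 lung, MCF-7 breast, SF-268 glioma and MIA Pa Ca-2 pancreatic carcinoma lines, plus normal primary WI-38 fibroblasts.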
(Formazan colour is commonly taken as a measure of viable cells.)

Data set [2] is described as follows: Cytotoxicity against human WI38 cells. The class given is cell-based. The following applies: WI-38. The essentials:
as §1

Data set [3] deals with MCF7. In words: Cytotoxicity against human MCF7 cells by MTT assay. It counts as functional, cell-based. The essentials: as §1
Data set [4] deals with SF-268. Put plainly: Cytotoxicity against human SF268 cells. It counts as functional, cell-based. A digest of the protocol: as §1
Data set [5] concerns MIA PaCa-2. In words: Cytotoxicity against human MIAPaCa2 cells. It counts as functional, cell-based. The essentials: as §1
Data set [6] can be described thus: Cytotoxicity against human WI38 cells at 10 ug/mL. It counts as cell-based. The following applies: wi-38.
For data set [7], the system named is SF-268. In words: Cytotoxicity against human SF268 cells at 10 ug/mL. It counts as functional, cell-based.
Data set [8] relates to MIA PaCa-2. In words: Cytotoxicity against human MIAPaCa2 cells at 10 ug/mL. It counts as functional, cell-based.
Data set [9] deals with MCF7. Put plainly: Cytotoxicity against human MCF7 cells at 10 ug/mL by MTT assay. The class given is functional, cell-based.
The subject of data set [10] is NCI-H460. Put plainly: Cytotoxicity against human NCI-H460 cells at 10 ug/mL by MTT assay. The class given is functional, cell-based.

The source made the active and inactive calls. The calls are words filed in the database; no cut-off is given here.

By IC50 is commonly meant the concentration that gives 50% inhibition. Low values mean greater potency in that assay, high ones weaker potency in that assay.

For `COc1cccc2c1C(=O)c1c(O)c3c(c(O)c1C2=O)C[C@@](O)(C(=O)CO)C[C@@H]3O[C@H]1C[C@H](N)[C@H](O)[C@H](C)O1` [DOXORUBICIN], the IC50 with NCI-H460 [1] amounted to 0.01 µM; in [2], 0.3 µM.

In the case of `C/C=C/C(=O)COC(=O)c1c(C)cc(O)cc1O` [GLOBOSUMONE A], the IC50 with NCI-H460 [1] is 6.5 µM; in the data set on MCF7 [3], 21.3 µM; in the data set with SF-268 [4], 8.8 µM; in the data set with MIA PaCa-2 [5], 10.6 µM; in data set [2], 13 µM.

`Cc1cc(O)cc(O)c1C(=O)OCC(=O)C[C@H](C)O` [GLOBOSUMONE B]: the concentration for half-maximal inhibition (IC50) in the data set with NCI-H460 [1] was found to be 24.8 µM; in the data set on MCF7 [3], 21.9 µM; with SF-268 [4] it was 29.1 µM; in the data set on MIA PaCa-2 [5], 30.2 µM; in data set [2], 14.2 µM.

In the case of `Cc1cc(O)cc(O)c1C(=O)OCC(=O)[C@@H](O)[C@H](C)O` [GLOBOSUMONE C], the Activity entry in data set [6] is “Not Active”. In addition, the result in the data set with SF-268 [7], in the data set on MIA PaCa-2 [8], with MCF7 [9] and in the data set with NCI-H460 [10] was inactive.

Take `Cc1cc(O)cc(O)c1C(=O)O` [ORSELLINIC ACID]: in data set [6], the Activity result is “Not Active”. Moreover, the outcome with SF-268 [7], in the data set with MIA PaCa-2 [8], in the data set with MCF7 [9] and in the data set with NCI-H460 [10] was inactive.

`C/C=C/C1OC2=C(C(=O)C[C@H](C)O2)C(=O)[C@@H]1O` (some centres not stated) [TRICHODION]: the Activity entry in data set [6] is listed as “Not Active”. The result in the data set with SF-268 [7], in the data set on MIA PaCa-2 [8], with MCF7 [9] and in the data set on NCI-H460 [10] was inactive.
